From ChEMBL document CHEMBL4842367, “Strategies toward Discovery of Potent and Orally Bioavailable Proteolysis Targeting Chimera Degraders of Androgen Receptor for the Treatment of Prostate Cancer” (J Med Chem, 2021)

Tests used:
[1] = biological target: T1, Protein cereblon/Androgen receptor (Homo sapiens, UniProt P10275+Q96SW2); test: Protac activity at CRBN/AR in human VCAP cells assessed as induction of AR degradation at 1 uM by western blot analysis relative to control; assay type: cell-based; conditions: time 24.0 hrs
[2] = biological target: T1, Protein cereblon/Androgen receptor; test: Protac activity at CRBN/AR in human VCaP cells assessed as induction of AR degradation at 0.01 uM measured after 24 hrs by western blot analysis relative to control; assay type: cell-based
Summary of the method: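 VCaP cells treated 24 h at 1, 10, 100 and 1000 nM; lysed in RIPA with protease/phosphatase inhibitors, run on 4–12% SDS-PAGE, blotted to PVDF. AR bands background-subtracted and normalized to loading control; degradation relative to DMSO, average of three independent experiments.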

[3] = biological target: T1, Protein cereblon/Androgen receptor; test: Protac activity at CRBN/AR in human VCaP cells assessed as induction of AR degradation at 0.1 uM measured after 24 hrs by western blot analysis relative to control; assay type: cell-based
[4] = biological target: T1, Protein cereblon/Androgen receptor; test: Protac activity at CRBN/AR in human VCaP cells assessed as induction of AR degradation at 0.001 uM measured after 24 hrs by western blot analysis relative to control; assay type: cell-based
[5] = Plasma concentration in CB17 SCID mouse at 10 mg/kg, po measured after 1 hr by LC-MS/MS analysis; assay type: ADME, organism-based
Summary of the method: (§1)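 Single oral gavage at 10 mg/kg in 100% PEG200 to non-tumor-bearing male mice; three mice per time point, blood collected at 1, 3 and 6 h, plasma obtained by centrifugation and measured by LC–MS/MS; reported as mean ± SD.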

[6] = Plasma concentration in CB17 SCID mouse at 10 mg/kg, po measured after 3 hr by LC-MS/MS analysis; assay type: ADME, organism-based; summary of the method: as §1
[7] = Plasma concentration in CB17 SCID mouse at 10 mg/kg, po measured after 6 hr by LC-MS/MS analysis; assay type: ADME, organism-based; summary of the method: as §1

T1 sequence (P10275 whole entry, looked up): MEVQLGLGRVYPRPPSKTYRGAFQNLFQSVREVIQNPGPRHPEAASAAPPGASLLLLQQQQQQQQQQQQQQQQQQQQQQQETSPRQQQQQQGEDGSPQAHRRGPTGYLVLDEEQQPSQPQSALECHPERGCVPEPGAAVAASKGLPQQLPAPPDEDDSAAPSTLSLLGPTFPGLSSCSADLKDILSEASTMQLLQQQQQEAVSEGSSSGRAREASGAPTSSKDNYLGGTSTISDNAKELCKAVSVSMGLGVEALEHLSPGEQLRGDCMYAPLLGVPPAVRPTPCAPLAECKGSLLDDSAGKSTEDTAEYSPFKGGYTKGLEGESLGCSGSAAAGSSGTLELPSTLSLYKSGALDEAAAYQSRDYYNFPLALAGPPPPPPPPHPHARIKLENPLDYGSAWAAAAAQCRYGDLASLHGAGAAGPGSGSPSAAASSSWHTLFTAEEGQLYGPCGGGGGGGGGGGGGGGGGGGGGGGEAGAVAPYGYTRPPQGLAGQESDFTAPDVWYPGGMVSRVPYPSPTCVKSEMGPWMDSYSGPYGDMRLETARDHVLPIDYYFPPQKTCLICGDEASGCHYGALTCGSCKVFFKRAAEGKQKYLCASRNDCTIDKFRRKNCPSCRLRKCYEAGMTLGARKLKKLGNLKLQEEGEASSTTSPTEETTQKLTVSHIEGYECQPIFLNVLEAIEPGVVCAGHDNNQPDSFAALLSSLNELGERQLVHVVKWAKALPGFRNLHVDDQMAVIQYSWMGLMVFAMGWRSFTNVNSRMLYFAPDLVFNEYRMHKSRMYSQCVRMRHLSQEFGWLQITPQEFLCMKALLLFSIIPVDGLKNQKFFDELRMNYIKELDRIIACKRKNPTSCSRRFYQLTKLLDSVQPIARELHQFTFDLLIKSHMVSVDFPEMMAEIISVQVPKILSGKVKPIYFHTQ
T1 sequence (Q96SW2 whole entry, looked up): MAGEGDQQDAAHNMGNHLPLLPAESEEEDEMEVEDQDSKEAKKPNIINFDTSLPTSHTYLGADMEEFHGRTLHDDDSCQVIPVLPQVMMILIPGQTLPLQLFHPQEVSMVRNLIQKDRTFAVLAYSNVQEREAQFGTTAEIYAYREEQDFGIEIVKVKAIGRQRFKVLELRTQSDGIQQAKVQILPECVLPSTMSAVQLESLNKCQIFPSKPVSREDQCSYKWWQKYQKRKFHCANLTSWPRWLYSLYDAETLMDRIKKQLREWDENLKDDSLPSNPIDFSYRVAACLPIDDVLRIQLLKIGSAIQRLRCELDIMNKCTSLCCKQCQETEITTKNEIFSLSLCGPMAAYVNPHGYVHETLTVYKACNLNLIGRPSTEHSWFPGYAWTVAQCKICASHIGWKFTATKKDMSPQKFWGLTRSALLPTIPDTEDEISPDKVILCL

SMILES	Activity [1] [%]	Activity [2] [%]	Activity [3] [%]	Activity [4] [%]	concentration at 1 h [5] [ng/mL]	concentration at 3 h [6] [ng/mL]	concentration at 6 h [7] [ng/mL]
CC1(C)[C@H](NC(=O)c2ccc(N3CCN(C4CCC5(CC4)CN(c4ccc6c(c4)C(=O)N(C4CCC(=O)NC4=O)C6=O)C5)CC3)cc2)C(C)(C)[C@H]1Oc1ccc(C#N)c(Cl)c1 (stereo partly drawn)	82	48	73	15	–	–	–
CC1(C)[C@H](NC(=O)c2ccc(N3CCN(CCCCNc4cccc5c4C(=O)N(C4CCC(=O)NC4=O)C5=O)CC3)cc2)C(C)(C)[C@H]1Oc1ccc(C#N)c(Cl)c1 (stereo partly drawn)	32	40	47	7	–	–	–
CC1(C)[C@H](NC(=O)c2ccc(NCCCCCNc3cccc4c3C(=O)N(C3CCC(=O)NC3=O)C4=O)cc2)C(C)(C)[C@H]1Oc1ccc(C#N)c(Cl)c1 (stereo partly drawn)	38	9	36	< 5	–	–	–
CC1(C)[C@H](NC(=O)c2ccc(N3CCC4(CCC(Nc5ccc6c(c5)C(=O)N(C5CCC(=O)NC5=O)C6=O)CC4)CC3)cc2)C(C)(C)[C@H]1Oc1ccc(C#N)c(Cl)c1 (stereo partly drawn)	57	30	38	13	–	–	–
CC1(C)[C@H](NC(=O)c2ccc(N3CCN(CCNc4ccc5c(c4)C(=O)N(C4CCC(=O)NC4=O)C5=O)CC3)cc2)C(C)(C)[C@H]1Oc1ccc(C#N)c(Cl)c1 (stereo partly drawn)	76	83	79	58	1240	919	604
CC1(C)[C@H](NC(=O)c2ccc(NCCCCCCNc3ccc4c(c3)C(=O)N(C3CCC(=O)NC3=O)C4=O)cc2)C(C)(C)[C@H]1Oc1ccc(C#N)c(Cl)c1 (stereo partly drawn)	79	85	77	69	16.9	8	1.6
CC1(C)[C@H](NC(=O)c2ccc(N3CCN(C4CC5(C4)CN(c4ccc6c(c4)C(=O)N(C4CCC(=O)NC4=O)C6=O)C5)CC3)cc2)C(C)(C)[C@H]1Oc1ccc(C#N)c(Cl)c1 (stereo partly drawn)	88	78	93	37	–	–	–
CC1(C)[C@H](NC(=O)c2ccc(N3CCC4(CC3)CC(Nc3ccc5c(c3)C(=O)N(C3CCC(=O)NC3=O)C5=O)C4)cc2)C(C)(C)[C@H]1Oc1ccc(C#N)c(Cl)c1 (stereo partly drawn)	88	16	82	0	–	–	–
CC1(C)[C@H](NC(=O)c2ccc(N3CCN(C4CCC5(CC4)CCN(c4ccc6c(c4)C(=O)N(C4CCC(=O)NC4=O)C6=O)CC5)CC3)cc2)C(C)(C)[C@H]1Oc1ccc(C#N)c(Cl)c1 (stereo partly drawn)	80	38	67	14	–	–	–
N#Cc1ccc(O[C@H]2C[C@H](NC(=O)c3ccc(N4CCN(CC5CCN(c6ccc7c(c6)C(=O)N(C6CCC(=O)NC6=O)C7=O)CC5)CC4)cc3)C2)cc1Cl (stereo partly drawn)	39	30	25	< 5	–	–	–
CC1(C)[C@H](NC(=O)c2ccc(N3CCN(CC4CC5(CCN(c6ccc7c(c6)C(=O)N(C6CCC(=O)NC6=O)C7=O)C5)C4)CC3)cc2)C(C)(C)[C@H]1Oc1ccc(C#N)c(Cl)c1 (stereo partly drawn)	51	56	71	16	–	–	–
CC1(C)[C@H](NC(=O)c2ccc(N3CCN(CCCCCNc4ccc5c(c4)C(=O)N(C4CCC(=O)NC4=O)C5=O)CC3)cc2)C(C)(C)[C@H]1Oc1ccc(C#N)c(Cl)c1 (stereo partly drawn)	60	59	85	12	–	–	–
CC1(C)[C@H](NC(=O)c2ccc(C(=O)N3CCN(CC4CCN(c5ccc6c(c5)C(=O)N(C5CCC(=O)NC5=O)C6=O)CC4)CC3)cc2)C(C)(C)[C@H]1Oc1ccc(C#N)c(Cl)c1 (stereo partly drawn)	[…]	–	–	76	–	–	–
CC1(C)[C@H](NC(=O)c2ccc(NCCCCCCNc3cccc4c3C(=O)N(C3CCC(=O)NC3=O)C4=O)cc2)C(C)(C)[C@H]1Oc1ccc(C#N)c(Cl)c1 (stereo partly drawn)	48	22	43	10	–	–	–
CC1(C)[C@H](NC(=O)c2ccc(NCCCCCCCCNc3ccc4c(c3)C(=O)N(C3CCC(=O)NC3=O)C4=O)cc2)C(C)(C)[C@H]1Oc1ccc(C#N)c(Cl)c1 (stereo partly drawn)	73	76	82	48	–	–	–
CC1(C)[C@H](NC(=O)c2ccc(N3CCN(CC4CCN(c5ccc6c(c5)C(=O)N(C5CCC(=O)NC5=O)C6=O)CC4)CC3)cc2)C(C)(C)[C@H]1Oc1ccc(C#N)c(F)c1 (stereo partly drawn)	80	15	75	< 5	–	–	–

SMILES	Activity [1] [%]	Activity [2] [%]	Activity [3] [%]	Activity [4] [%]	concentration at 1 h [5] [ng/mL]	concentration at 3 h [6] [ng/mL]	concentration at 6 h [7] [ng/mL]
CC1(C)[C@H](NC(=O)c2ccc(C(=O)N3CCN(C4CN(c5ccc6c(c5)C(=O)N(C5CCC(=O)NC5=O)C6=O)C4)CC3)cc2)C(C)(C)[C@H]1Oc1ccc(C#N)c(Cl)c1 (stereo partly drawn)	83	83	95	71	–	–	–
CC1(C)[C@H](NC(=O)c2ccc(N3CCN(CC4CCN(c5ccc6c(c5)C(=O)N(C5CCC(=O)NC5=O)C6=O)CC4)CC3)cc2)C(C)(C)[C@H]1Oc1ccc(C#N)c(C(F)(F)F)c1 (stereo partly drawn)	90	45	87	22	–	–	–
CC1(C)[C@H](NC(=O)c2ccc(N3CCN(CCNc4cccc5c4C(=O)N(C4CCC(=O)NC4=O)C5=O)CC3)cc2)C(C)(C)[C@H]1Oc1ccc(C#N)c(Cl)c1 (stereo partly drawn)	32	23	41	< 5	–	–	–
CC1(C)[C@H](NC(=O)c2ccc(N3CCN(CCCNc4ccc5c(c4)C(=O)N(C4CCC(=O)NC4=O)C5=O)CC3)cc2)C(C)(C)[C@H]1Oc1ccc(C#N)c(Cl)c1 (stereo partly drawn)	53	37	54	22	267	254	96.9
CC1(C)[C@H](NC(=O)c2ccc(NCCCNc3ccc4c(c3)C(=O)N(C3CCC(=O)NC3=O)C4=O)cc2)C(C)(C)[C@H]1Oc1ccc(C#N)c(Cl)c1 (stereo partly drawn)	70	25	63	0	–	–	–
CC1(C)[C@H](NC(=O)c2ccc(N3CCN(CCCNc4cccc5c4C(=O)N(C4CCC(=O)NC4=O)C5=O)CC3)cc2)C(C)(C)[C@H]1Oc1ccc(C#N)c(Cl)c1 (stereo partly drawn)	9	< 5	< 5	< 5	–	–	–
CC1(C)[C@H](NC(=O)c2ccc(N3CCN(CC4CCN(c5ccc6c(c5)C(=O)N(C5CCC(=O)NC5=O)C6=O)CC4)CC3)cc2)C(C)(C)[C@H]1Oc1cnc(C#N)c(C(F)(F)F)c1 (stereo partly drawn)	41	12	33	6	–	–	–
CC1(C)[C@H](NC(=O)c2ccc(N3CCN(CC4CC5(C4)CN(c4ccc6c(c4)C(=O)N(C4CCC(=O)NC4=O)C6=O)C5)CC3)cc2)C(C)(C)[C@H]1Oc1ccc(C#N)c(Cl)c1 (stereo partly drawn)	95	82	97	30	–	–	–
CC1(C)[C@H](NC(=O)c2ccc(NCCCCCNc3ccc4c(c3)C(=O)N(C3CCC(=O)NC3=O)C4=O)cc2)C(C)(C)[C@H]1Oc1ccc(C#N)c(Cl)c1 (stereo partly drawn)	97	84	89	49	111	55.9	2.9
CC1(C)[C@@H](NC(=O)c2ccc(N3CCN(CC4CCN(c5ccc6c(c5)C(=O)N(C5CCC(=O)NC5=O)C6=O)CC4)CC3)cc2)C[C@@H]1Oc1ccc(C#N)c(Cl)c1 (stereo partly drawn)	90	19	75	< 5	–	–	–
CC1(C)[C@H](NC(=O)c2ccc(NCCCCCCCNc3ccc4c(c3)C(=O)N(C3CCC(=O)NC3=O)C4=O)cc2)C(C)(C)[C@H]1Oc1ccc(C#N)c(Cl)c1 (stereo partly drawn)	62	58	79	28	–	–	–
CC1(C)[C@H](NC(=O)c2ccc(NCCCCNc3ccc4c(c3)C(=O)N(C3CCC(=O)NC3=O)C4=O)cc2)C(C)(C)[C@H]1Oc1ccc(C#N)c(Cl)c1 (stereo partly drawn)	21	76	55	42	–	–	–
CC1(C)[C@H](NC(=O)c2ccc(N3CCN(C4CC5(CCN(c6ccc7c(c6)C(=O)N(C6CCC(=O)NC6=O)C7=O)C5)C4)CC3)cc2)C(C)(C)[C@H]1Oc1ccc(C#N)c(Cl)c1 (stereo partly drawn)	84	80	87	38	–	–	–
CC1(C)[C@H](NC(=O)c2ccc(C(=O)N3CCN(CC4CN(c5ccc6c(c5)C(=O)N(C5CCC(=O)NC5=O)C6=O)C4)CC3)cc2)C(C)(C)[C@H]1Oc1ccc(C#N)c(Cl)c1 (stereo partly drawn)	79	92	96	65	–	–	–
CC1(C)[C@H](NC(=O)c2ccc(N3CCN(C4CN(c5ccc6c(c5)C(=O)N(C5CCC(=O)NC5=O)C6=O)C4)CC3)cc2)C(C)(C)[C@H]1Oc1ccc(C#N)c(Cl)c1 (stereo partly drawn)	73	77	91	54	–	–	–
CC1(C)[C@H](NC(=O)c2ccc(N3CCN(CCCCNc4ccc5c(c4)C(=O)N(C4CCC(=O)NC4=O)C5=O)CC3)cc2)C(C)(C)[C@H]1Oc1ccc(C#N)c(Cl)c1 (stereo partly drawn)	82	63	84	42	–	–	–
